GSTO1 inh: GSTO1 inhibition, counter-screen for RBBP9 inhibitors. recombinant GSTO1, activity-based probe fluorescence polarization. 1.1% of 300,000 active. inhibition, % at 5.96 µM;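 active = inhibition above the campaign mean inhibition plus 3 SD, cut at about 35% in these data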;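 also: 0% = GSTO1-1 with DMSO and 100% = wells lacking GSTO1-1 enzyme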
Target sequence (P78417 whole entry, looked up): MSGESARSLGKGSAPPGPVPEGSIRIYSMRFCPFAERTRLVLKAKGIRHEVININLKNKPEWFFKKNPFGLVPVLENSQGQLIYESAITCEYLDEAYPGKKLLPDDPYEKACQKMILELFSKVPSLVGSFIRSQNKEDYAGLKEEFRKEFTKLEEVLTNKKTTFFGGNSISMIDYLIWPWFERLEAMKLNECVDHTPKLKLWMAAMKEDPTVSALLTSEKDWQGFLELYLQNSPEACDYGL
HKDC1 inh: HKDC1 (human) hexokinase inhibition; recombinant HKDC1, G6PDH/diaphorase resazurin coupled fluorescence; Q2TB90; inhibition, % at 20 µM; 0.16% of 340,000 active;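 active = inhibition above about 35% when tested at 20 µM, limit read from the data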;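 also: plate controls were DMSO wells with enzyme for no effect and DMSO wells lacking enzyme for full effect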
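test system = in-house recombinant HK5 (HKDC1) enzyme | amount = HKDC1 at 5 µg/mL | control set = DMSO-enzyme wells negative, buffer-substituted wells positive | compound = one dose of 20 µM, 1% DMSO | schedule = reaction time 90 min, room temperature, protected from light | technique = resorufin fluorescence at 613 nm | reagent = glucose with 1 mM ATP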
UCH37 DUB inh: inhibitors of human deubiquitinating enzyme UCH37; Q9Y5K5; purified proteasome/UCH37, Ub-AMC cleavage fluorescence; inhibition, % (concentration not given with the values); 0.33% of 330,000 active; AID 588478;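 active = mean inhibition over replicate wells above about 20%, limit read from the data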;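 also: 0% = compound-free wells with enzyme and 100% = wells lacking proteasome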
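Material: human UCH37 enzyme supplied as purified proteasome complex / Amount: 0.15 nM proteasome as dispensed / Buffer or medium: pH 7.4 Tris-HCl (50 mM) with ovalbumin, ATP-MgCl2, DTT / Times: preincubation 30 min, reaction 25 min, room temperature / Technique: AMC fluorescence from Ub-AMC cleavage, excitation 355 nm, emission 460 nm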
TDP2 inh: TDP2 (human) inhibition, absorbance primary screen; inhibition, % at 12.8 µM; recombinant TDP2, T5PNP hydrolysis, p-nitrophenol absorbance 415 nm; O95551; 0.34% of 370,000 active; AID 720702;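 active = inhibition above the mean of all tested compounds plus 3 SD, set per campaign, cut at about 25% in these data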;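 also: 0% = DMSO with enzyme and 100% = buffer with substrate but no TDP2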
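Assay system: Recombinant human TDP2 | Quantity: 120 nM TDP2 per well | Incubation: 2 h at 37 °C | Signal: Epi absorbance | Evaluation: Percent inhibition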
PAD4 inh: blocks human protein arginine deiminase 4; Q9UM07; recombinant PAD4, RCA probe fluorescence polarization; inhibition, % at 6.36 µM; 0.41% of 330,000 active; AID 485272;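 active = percent inhibition above a cutoff equal to the mean of all tested compounds plus 3 SD, cut at about 15% in these data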;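 also: 0% = PAD4 with RCA probe and DMSO and 100% = probe without PAD4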
Fh CTSL1 inh: blocks F. hepatica cathepsin L1 in PFM18AAP counter-screen | 0.49% of 300,000 active | recombinant F. hepatica cathepsin L1, Z-Leu-Arg-MCA fluorescence | AID 1906 | inhibition, % at 5.96 µM;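 active = inhibition above the mean of all tested compounds plus 3 SD, set per screening campaign, cut at about 17% in these data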;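 also: 0% = plate median of test compound wells and 100% = 1 µM Z-Phe-Ala-diazomethylketone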
GSTO1 inh conf: GSTO1 (human) inhibition, confirmation | inhibition, % at 5.96 µM | AID 2176 | recombinant GSTO1, probe fluorescence polarization | 54% of 2,400 active | shares compounds with GSTO1 inh;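 active = inhibition above the primary screen's cutoff, its mean inhibition plus 3 SD, cut at about 35% in these data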;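 also: loss of polarization as inhibitors block binding of rhodamine sulfonate ester activity probe; 0% = GSTO1 with DMSO and 100% = wells lacking GSTO1 enzyme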
An asterisk follows results filed as active; . = no result given. Compounds with a hit are over-represented: about 1.6% of the library has one in this group of screens.

SMILES	GSTO1 inh	HKDC1 inh	UCH37 DUB inh	TDP2 inh	PAD4 inh	Fh CTSL1 inh	GSTO1 inh conf
COc1cccc(CC(O)CC2c3c(cc4c(c3OC)OCO4)CCN2C)c1 (centres undefined)	.	-3	.	-2	.	.	.
Cc1ccc(-c2nn(-c3ccccc3)cc2NC(=O)CCl)cc1	69*	15	7	-4	-1	82*	.
Cc1ccc(NC2=CC(=NS(=O)(=O)c3cccs3)c3ccccc3C2=O)cc1	.	.	22*	.	.	.	.
Cc1ccc(CCNC(=O)Cn2ncc3c([nH]c4ccccc43)c2=O)cc1	13	-3	1	-16	0	9	.
O=c1c2ccccc2[nH]c2ccc(O)cc12	46*	9	-346	-16	-2	-1	21
COC(=O)CC1C(=O)NC2CCCCC2N1C(=O)CCl (centres undefined)	54*	-1	3	7	4	12	79*
COc1ccc(CCN=CC2=C(O)CC(C)(C)CC2=O)cc1	-2	-2	3	9	-1	-1	.
C=CCN1C(=O)NC(c2ccccc2)(C(F)(F)F)S/C1=C(\C#N)c1nnc(N2CCOCC2)n1-c1ccccc1 (centres undefined)	43*	7	8	-7	1	3	58*
O=C1N=C(N2CCOCC2)S/C1=C/c1cccs1	4	-5	17	-15	-5	8	.
Cc1ccc(-c2csc(NN=C/C=C/c3ccccc3)n2)cc1	.	.	-11	.	.	.	.
O=c1c2cc([N+](=O)[O-])cc([N+](=O)[O-])c2[nH]n1-c1ccccc1	11	-6	19	-18	-4	2	.
O=C(N=Nc1c(O)[nH]c2ccc([N+](=O)[O-])cc12)c1ccccc1Cl	45*	13	11	4	-1	-2	18
O=[N+]([O-])c1ccc(O)c(/C=N/Nc2nn[nH]n2)c1	47*	-8	.	-5	1	4	9
C=CCc1cccc(C=NNC(=O)c2ccc3nc[nH]c3c2)c1O	.	.	-1	.	.	.	.
Cc1cccc(NC(=S)NN=Cc2cccn2Cc2ccc(F)cc2)c1	.	.	3	.	.	.	.
CCNC(=S)N=Nc1c(O)[nH]c2ccc(C(C)C)cc12	-11	-4	0	-2	-4	2	.
CC(=NNC(N)=S)C1(C)CCCCC1	.	.	6	.	.	.	.
COc1ccc(C2C(O)C(c3c[nH]c4ccccc34)=NN2C(=O)CCl)cc1 (centres undefined)	88*	18	1	-2	8	43*	93*
CCOc1cccc(CNc2ccc(O)cc2)c1OCc1ccc(Cl)cc1Cl	78*	17	4	-3	-3	3	10
C=CCN1C=C2C(=O)C(C)(OC(=O)C3CCCC3)C(=O)C=C2C=C1c1ccsc1 (centres undefined)	41*	21	4	-4	-2	5	5
Cc1c(C(=O)NCCC2=CCCCC2)oc2ccc(S(=O)(=O)N3CCOCC3)cc12	-12	8	4	-7	-2	3	.
C=CCN1C(=O)C(CC(=O)Nc2ccccc2F)SC1=Nc1nccs1 (centres undefined)	.	.	4	.	.	.	.
COc1ccc(C=NNc2ccccn2)c(OC)c1	.	.	0	.	.	.	.
O=C(O)c1[nH]c2ccccc2c1C(c1ccccc1)c1c(C(=O)O)[nH]c2ccccc12	38*	9	6	-1	0	0	30
CCOc1cc(C=N/N=C2/NC(=O)C(CC(=O)O)S2)ccc1OCc1ccc(Cl)cc1Cl (centres undefined)	.	.	8	.	.	.	.
O=C1C(NS(=O)(=O)c2ccc(Cl)cc2)=C(N2CCCCC2)C(=O)c2ccccc21	48*	12	12	1	-11	-4	27
Cc1ccc(NC(=O)C[n+]2ccn(C3=C([O-])c4ccccc4C3=O)c2)cc1	-1	5	7	8	1	6	.
CN=c1scc(-c2cccs2)n1N=Cc1ccccc1O	.	.	3	.	.	.	.
O=C(Cc1ccccc1)NN=Cc1cccnc1	.	.	-3	.	.	.	.
COc1ccc(C2CC(=O)N(C)c3ccccc3S2)cc1 (centres undefined)	47*	-5	-1	-3	1	0	2
